# Data reported in ChEMBL document CHEMBL2311269, “Identification of benzofuran-3-yl(phenyl)methanones as novel SIRT1 inhibitors: binding mode, inhibitory mechanism and biological action” (Eur J Med Chem, 2013).
# Activity calls are given as the source filed them. The rule behind the calls is not given here.
# Columns and labels:
# [1] = molecular target: T1, NAD-dependent protein deacetylase sirtuin-1 (Homo sapiens, UniProt Q96EB6); test: Inhibition of N-terminal His6-tagged SIRT1 coding region (156-664) (unknown origin) expressed in Escherichia coli BL21(DE3) using 31.25 uM ac-RHKKac-AMC and 750 uM NAD+ as substrate after 45 mins by fluorometric analysis
# T1 sequence (Q96EB6 whole entry): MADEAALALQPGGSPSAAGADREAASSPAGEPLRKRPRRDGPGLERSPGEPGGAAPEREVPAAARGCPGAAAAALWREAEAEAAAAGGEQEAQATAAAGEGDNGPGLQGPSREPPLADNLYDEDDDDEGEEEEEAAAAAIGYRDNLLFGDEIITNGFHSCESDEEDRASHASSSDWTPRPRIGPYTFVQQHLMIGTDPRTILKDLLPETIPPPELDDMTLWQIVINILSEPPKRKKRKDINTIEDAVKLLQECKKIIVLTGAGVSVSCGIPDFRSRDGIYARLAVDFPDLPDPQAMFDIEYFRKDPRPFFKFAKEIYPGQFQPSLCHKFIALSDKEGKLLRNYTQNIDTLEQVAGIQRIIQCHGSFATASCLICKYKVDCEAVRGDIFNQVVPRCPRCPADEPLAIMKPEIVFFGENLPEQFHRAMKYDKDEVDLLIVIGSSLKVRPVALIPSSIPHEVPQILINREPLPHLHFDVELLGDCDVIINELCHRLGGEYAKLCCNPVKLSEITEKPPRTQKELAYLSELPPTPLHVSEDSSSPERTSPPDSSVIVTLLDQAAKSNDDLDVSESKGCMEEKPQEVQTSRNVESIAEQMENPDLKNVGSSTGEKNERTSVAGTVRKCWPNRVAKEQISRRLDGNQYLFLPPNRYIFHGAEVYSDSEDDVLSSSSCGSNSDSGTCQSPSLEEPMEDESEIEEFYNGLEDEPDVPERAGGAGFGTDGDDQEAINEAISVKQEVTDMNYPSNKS
# [2] = molecular target: T2, NAD-dependent protein deacetylase sirtuin-1 (Homo sapiens) (UniProt Q96EB6); test: Inhibition of SIRT1-mediated p53 deacetylation in human MCF7 cells after 6 hrs by Western blot analysis; type: cell-based
# T2 sequence (whole entry): T1 sequence (Q96EB6 whole entry)
# Outline: (§1)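 MCF-7 cells grown in DMEM with 10% fetal calf serum were treated with graded inhibitor concentrations. Lysate protein was run on a 9% gel, transferred to nitrocellulose, blocked 1 h at room temperature in 5% milk/TBST, and probed for acetyl-p53 and total p53.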
# [3] = system: T3, NAD-dependent protein deacetylase sirtuin-3, mitochondrial (Homo sapiens), Q9NTG7 [L195F]; test: Inhibition of N-terminal His6-tagged SIRT3 L195F mutant (unknown origin) expressed in Escherichia coli BL21(DE3) using ac-RHKKac-AMC as substrate at 50 to 100 uM after 45 mins by fluorometric analysis
# T3 sequence (whole entry): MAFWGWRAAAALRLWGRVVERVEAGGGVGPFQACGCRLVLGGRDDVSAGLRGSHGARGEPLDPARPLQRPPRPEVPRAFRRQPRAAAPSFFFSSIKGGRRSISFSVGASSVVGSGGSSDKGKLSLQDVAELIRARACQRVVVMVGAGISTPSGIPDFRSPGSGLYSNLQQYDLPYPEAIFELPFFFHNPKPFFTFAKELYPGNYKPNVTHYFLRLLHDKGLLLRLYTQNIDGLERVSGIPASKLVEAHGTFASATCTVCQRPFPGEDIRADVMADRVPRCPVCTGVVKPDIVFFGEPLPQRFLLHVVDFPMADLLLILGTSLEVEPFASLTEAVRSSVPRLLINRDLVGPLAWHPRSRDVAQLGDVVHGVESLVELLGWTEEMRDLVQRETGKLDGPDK
# [4] = molecular target: T4, NAD-dependent protein deacetylase sirtuin-1 (Homo sapiens, UniProt Q96EB6, I347A); test: Mixed type inhibition of N-terminal His6-tagged SIRT1 I347A mutant (unknown origin) expressed in Escherichia coli BL21(DE3) using NAD+ as substrate by Lineweaver-Burk plot analysis in presence of ac-RHKKac-AMC
# T4 sequence (Q96EB6 2-747 I347A limits assumed): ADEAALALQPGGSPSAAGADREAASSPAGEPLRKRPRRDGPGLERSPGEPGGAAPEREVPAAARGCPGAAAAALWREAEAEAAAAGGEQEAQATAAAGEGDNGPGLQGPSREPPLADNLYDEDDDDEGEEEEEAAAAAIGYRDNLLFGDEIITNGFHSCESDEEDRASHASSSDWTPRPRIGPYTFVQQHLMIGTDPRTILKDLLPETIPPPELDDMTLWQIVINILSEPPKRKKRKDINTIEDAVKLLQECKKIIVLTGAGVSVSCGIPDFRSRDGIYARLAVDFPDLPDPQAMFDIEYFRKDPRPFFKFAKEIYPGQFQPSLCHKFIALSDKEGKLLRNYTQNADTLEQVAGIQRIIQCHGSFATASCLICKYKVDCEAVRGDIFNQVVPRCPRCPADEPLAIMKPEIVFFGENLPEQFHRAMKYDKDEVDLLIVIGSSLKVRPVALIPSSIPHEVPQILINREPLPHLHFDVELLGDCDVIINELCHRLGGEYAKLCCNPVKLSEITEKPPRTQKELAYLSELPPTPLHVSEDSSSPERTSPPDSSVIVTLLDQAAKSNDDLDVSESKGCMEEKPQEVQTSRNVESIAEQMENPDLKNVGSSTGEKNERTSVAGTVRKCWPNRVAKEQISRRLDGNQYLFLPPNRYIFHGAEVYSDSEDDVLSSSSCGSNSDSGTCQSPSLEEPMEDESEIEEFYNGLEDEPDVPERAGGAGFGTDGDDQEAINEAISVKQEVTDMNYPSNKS
# Outline: (§2)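 Velocities of each SIRT1 point mutant were measured at varied inhibitor concentrations with NAD+ varied and peptide present. Reciprocal velocities were plotted against 1/[NAD+], the slopes were replotted versus inhibitor concentration, and Ki was taken from the x-intercepts of these secondary plots.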
# [5] = molecular target: T5, NAD-dependent protein deacetylase sirtuin-1 (Homo sapiens, UniProt Q96EB6, F312L); test: Inhibition of N-terminal His6-tagged SIRT1 F312L mutant (unknown origin) expressed in Escherichia coli BL21(DE3) using ac-RHKKac-AMC as substrate after 45 mins by fluorometric analysis
# T5 sequence (Q96EB6 2-747 F312L limits assumed): as the sequence (Q96EB6 2-747 I347A limits assumed) above, with F311L, A346I counted along it
# Outline: (§3)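 Mutant SIRT1 enzyme levels were set to give the same deacetylase activity as wild type. The AMC-peptide/NAD+ fluorogenic assay ran in Tris pH 8.0 buffer for 45 min at room temperature, followed by nicotinamide stop, trypsin development and a 340/490 nm fluorescence read. IC50 was obtained by curve fitting.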
# [6] = molecular target: T5, NAD-dependent protein deacetylase sirtuin-1; test: Mixed type inhibition of N-terminal His6-tagged SIRT1 F312L mutant (unknown origin) expressed in Escherichia coli BL21(DE3) using NAD+ as substrate by Lineweaver-Burk plot analysis in presence of ac-RHKKac-AMC; outline: as §2
# [7] = molecular target: T2, NAD-dependent protein deacetylase sirtuin-1 (Homo sapiens); test: Inhibition of N-terminal His6-tagged SIRT1 coding region (156-664) (unknown origin) expressed in Escherichia coli BL21(DE3) using 100 uM ac-RHKKac-AMC and 20 uM NAD+ as substrate after 45 mins by fluorometric analysis
# [8] = molecular target: T1, NAD-dependent protein deacetylase sirtuin-1; test: Mixed-type inhibition of N-terminal His6-tagged SIRT1 coding region (156-664) (unknown origin) expressed in Escherichia coli BL21(DE3) using NAD+ as substrate by Lineweaver-Burk plot analysis in presence of ac-RHKKac-AMC
# Outline: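 With ac-RHKK(ac)-AMC held fixed, NAD+ was varied at several inhibitor concentrations. Fluorogenic deacetylation velocities were analysed by Lineweaver–Burk plots against NAD+ concentration.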
# [9] = molecular target: T2, NAD-dependent protein deacetylase sirtuin-1 (Homo sapiens); test: Noncompetitive inhibition of N-terminal His6-tagged SIRT1 coding region (156-664) (unknown origin) expressed in Escherichia coli BL21(DE3) using ac-RHKKac-AMC as substrate by Lineweaver-Burk plot analysis in presence of NAD+
# [10] = molecular target: T6, NAD-dependent protein deacetylase sirtuin-1 (Homo sapiens, UniProt Q96EB6, N346A); test: Inhibition of N-terminal His6-tagged SIRT1 N346A mutant (unknown origin) expressed in Escherichia coli BL21(DE3) using ac-RHKKac-AMC as substrate after 45 mins by fluorometric analysis; outline: as §3
# T6 sequence (Q96EB6 2-747 N346A limits assumed): as the sequence (Q96EB6 2-747 I347A limits assumed) above, with N345A, A346I counted along it
# MCF7 = test: Effect on p53 protein level in human MCF7 cells at 1.2 to 100 uM after 6 hrs by Western blot analysis; type: functional, cell-based; outline: as §1
# [11] = molecular target: T7, NAD-dependent protein deacetylase sirtuin-1 (Homo sapiens, UniProt Q96EB6, F273L); test: Inhibition of N-terminal His6-tagged SIRT1 F273L mutant (unknown origin) expressed in Escherichia coli BL21(DE3) using ac-RHKKac-AMC as substrate after 45 mins by fluorometric analysis; outline: as §3
# T7 sequence (Q96EB6 2-747 F273L limits assumed): as the sequence (Q96EB6 2-747 I347A limits assumed) above, with F272L, A346I counted along it
# [12] = molecular target: T4, NAD-dependent protein deacetylase sirtuin-1; test: Inhibition of N-terminal His6-tagged SIRT1 I347A mutant (unknown origin) expressed in Escherichia coli BL21(DE3) using ac-RHKKac-AMC as substrate after 45 mins by fluorometric analysis; outline: as §3
# [13] = molecular target: T2, NAD-dependent protein deacetylase sirtuin-1 (Homo sapiens); test: Reversible inhibition of N-terminal His6-tagged SIRT1 coding region (156-664) (unknown origin) expressed in Escherichia coli BL21(DE3) using ac-RHKKac-AMC as substrate incubated at 10-fold IC50 for 30 mins followed by 100-fold dilution measured up to 40 mins by fluorometric analysis
# Outline: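 Enzyme was preincubated with inhibitor or DMSO at room temperature for 30 min, then rapidly diluted 100-fold into reaction buffer containing NAD+ and ac-RHKK(ac)-AMC. Deacetylated product was monitored over time, and the slope of the inhibitor curve was compared with the DMSO control.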
# [14] = molecular target: T6, NAD-dependent protein deacetylase sirtuin-1; test: Mixed type inhibition of N-terminal His6-tagged SIRT1 N346A mutant (unknown origin) expressed in Escherichia coli BL21(DE3) using NAD+ as substrate by Lineweaver-Burk plot analysis in presence of ac-RHKKac-AMC; outline: as §2
# [15] = molecular target: T7, NAD-dependent protein deacetylase sirtuin-1; test: Mixed type inhibition of N-terminal His6-tagged SIRT1 F273L mutant (unknown origin) expressed in Escherichia coli BL21(DE3) using NAD+ as substrate by Lineweaver-Burk plot analysis in presence of ac-RHKKac-AMC; outline: as §2
IC50 [1] [µM],Compound,further results
> 300,COc1ccc(OC)c(C(=O)c2coc3cc(Br)c(O)c(Br)c23)c1,
256,COc1ccc(C(=O)c2coc3c2cc(O)c2ccccc23)cc1,
88,Cc1cc2occ(C(=O)c3ccc(Cl)cc3)c2cc1O,
198,O=C(c1ccccc1)c1coc2cc(Br)c(O)c(Br)c12,
> 300,O=C(c1ccccc1)c1coc2c1cc(O)c1ccccc12,
> 300,COc1cc2c(C(=O)c3ccc(Br)cc3)c(C)oc2c2ccccc12,
243,Cc1oc2ccc(O)cc2c1C(=O)c1ccc(Br)cc1,
> 300,CC(=O)Oc1ccc2occ(C(=O)c3ccccc3)c2c1,
71.4,O=C(c1ccccc1O)c1coc2ccc(O)cc12,
> 300,O=C(c1ccccc1)c1coc2ccc(O)c(CN3CCOCC3)c12,
146,O=C(c1ccc(Br)cc1)c1coc2c1cc(O)c1ccccc12,
> 300,COc1ccc(OC)c(C(=O)c2coc3ccc(OC(C)=O)cc23)c1,
> 300,Cc1ccc(C(=O)c2coc3c2cc(O)c2ccccc23)cc1,
31.2,O=C(c1cccc(O)c1)c1coc2ccc(O)cc12,
45.1,COc1ccc(O)c(C(=O)c2coc3ccc(O)cc23)c1,
2.8,O=C(c1cc(O)ccc1O)c1coc2ccc(O)cc12,inhibition [2]: Dose-dependent effect; inhibition [3]: Active; Ki [4]: 174 µM; IC50 [5]: 550 µM; Ki [6]: 254 µM; inhibition [7]: Active; Ki [8]: 0.8 µM; inhibition [9]: Active; IC50 [10]: 283 µM; Activity (MCF7): inactive; IC50 [11]: 491 µM; IC50 [12]: 421 µM; inhibition [13]: Active; Ki [14]: 253 µM; Ki [15]: 219 µM
> 300,O=C(c1ccc(OCc2ccccc2)cc1)c1coc2cc(Br)c(O)c(Br)c12,
> 300,COc1ccc(OC)c(C(=O)c2coc3ccc(O)cc23)c1,
41.7,COc1ccc(O)cc1C(=O)c1coc2ccc(O)cc12,
> 300,COc1ccc(OC)c(C(=O)c2coc3ccc(O)c(CN4CCOCC4)c23)c1,
240,O=C(c1ccc(Br)cc1)c1coc2ccc(O)cc12,
